# Assay outcomes as filed in PubChem BioAssay.
# Rows were chosen to be rich in hits. Some 1.1% of all compounds tested hit in one or more screens of this group.
# PMI act satM6P: PMI (human) activation, high substrate; P34949; coupled PMI enzyme assay, resazurin fluorescence, 20 min; active compounds read high; 1 = untreated enzyme, 0 = substrate-free blank; activation factor at 20 µM; hit rate 0.34% among 190,000; AID 1216;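 active = activation factor of 2 or more at 20 µM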
# Target sequence (P34949 whole entry, looked up): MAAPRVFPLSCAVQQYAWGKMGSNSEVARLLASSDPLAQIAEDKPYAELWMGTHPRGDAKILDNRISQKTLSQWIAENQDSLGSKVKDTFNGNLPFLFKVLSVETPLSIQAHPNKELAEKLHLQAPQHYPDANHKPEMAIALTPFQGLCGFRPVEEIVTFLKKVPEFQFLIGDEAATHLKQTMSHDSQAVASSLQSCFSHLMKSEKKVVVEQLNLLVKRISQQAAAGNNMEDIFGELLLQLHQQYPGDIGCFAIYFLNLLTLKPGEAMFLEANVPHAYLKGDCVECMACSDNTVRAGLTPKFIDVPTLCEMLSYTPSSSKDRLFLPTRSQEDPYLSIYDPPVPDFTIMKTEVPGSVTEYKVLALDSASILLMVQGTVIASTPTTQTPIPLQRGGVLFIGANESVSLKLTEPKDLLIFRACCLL
#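 assay system = human phosphomannose isomerase with PGI, G6PDH, diaphorase coupling enzymes | quantity = 15 ng/mL PMI | incubation = enzyme reaction with compound 20 min at room temperature | medium = HEPES pH 7.4 buffer with MgCl2 and Tween-20 | compound dosing = one concentration, 20 µM, in 1% DMSO | measured by = Diaphorase-driven resazurin-to-resorufin fluorescence, excitation 544, emission 590 nm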
# Diaphorase inh: diaphorase inhibition or chemical oxidation counter-screen; diaphorase resazurin-to-resorufin fluorescence, NADH, 16 min; bacterial (C. kluyveri) enzyme, not human; inhibition, % at 20 µM; hit rate 0.69% among 190,000; AID 1217;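 active = primary screen inhibition at 20 µM above a set limit, cut at about 50% in these data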;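 note: plate controls were DMSO with full reaction for no effect and wells lacking NADH for full effect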
#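 Assay system: diaphorase enzyme from Clostridium kluyveri. Quantity: enzyme working solution with 0.14 U/mL diaphorase. Schedule: reaction incubation of 16 min at room temperature. Technique: resorufin fluorescence, excitation 544 nm, emission 590 nm. Controls: No-NADH positive control and DMSO neutral control.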
# PMI activator: activators of human phosphomannose isomerase; P34949; purified human PMI, coupled resazurin fluorescence, 20 min; active compounds read high; 1 = vehicle control, 0 substrate-free wells; activation factor at 20 µM; hit rate 0.005% among 190,000; AID 1214;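 active = activation factor of 2 or more at 20 µM, relative to plate controls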
# G6PDH CS: L. mesenteroides G6PDH inhibition counter-screen | inhibition, % at 5 µM | hit rate 0.12% among 200,000 | Purified L. mesenteroides G6PDH, diaphorase/resazurin coupled fluorescence, 45 min; in the data active = inhibition above about 50%
# Diaph act CS: diaphorase activation or chemical reduction counter-screen | Diaphorase/resazurin coupled assay, resorufin fluorescence, 16 min; active compounds read high; 1 = vehicle wells, 0 = NADH-free wells | hit rate 0.005% among 190,000 | activation factor at 20 µM;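 active = diaphorase activity raised at least twofold by the compound at 20 µM; inactive = activation factor below 2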
#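 test system = bacterial diaphorase enzyme (C. kluyveri) | quantity = enzyme 0.07 U/mL final | reagent = NADH substrate 0.114 mM plus resazurin dye 0.1 mM, final | incubation = 16 min enzyme reaction, ambient temperature | buffer or medium = HEPES pH 7.4 buffer with MgCl2 and Tween 20 | signal = fluorescence of resorufin, 544 nm excitation, 590 nm emission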
# * marks the source's active call; other numbers are inactive results.
SMILES,PMI act satM6P,Diaphorase inh,PMI activator,G6PDH CS,Diaph act CS
CCOC(=O)N1CCC(NC(=O)c2csc3c2CCCC3)CC1,1,15.2,0.9,5.9,0.8
CSc1cccc(-n2cc(-c3ccc4c(c3)OCO4)[nH]c2=O)c1,2.1*,28.3,1.5,11.9,0.7
CCCCn1c(C)cc2cc(O)ccc21,0.7,31.8,0.6,56.7*,0.7
Cc1c(C(=O)N2CCOCC2)sc(NC(=O)Cc2ccccc2)c1C#N,1,-0.4,1,8.7,1
CC(Sc1nnc(-c2ccccc2)c(-c2ccccc2)n1)C(=O)Nc1ncc(Cl)cc1Cl (stereo not given),1,52.6*,0.9,-10.7,0.5
COCCN1C(=O)/C(=C/c2ccc(N3CCCC3)cc2C)SC1=S,0.8,30.4,0.8,11.7,0.7
COc1ccc(N2C(=O)c3ccccc3NC2(C)C)cc1,1.1,-1.3,1.1,3.9,1
CC(=O)c1c(C(C)=O)c(C)n(C(c2ccccc2)c2ccccc2)c1C,1,15.9,0.9,4.0,0.8
Cc1ccc2cc(C(c3nnnn3CC3CCCO3)N3CCc4ccccc4C3)c(=O)[nH]c2c1 (stereo not given),1.4,54.3*,1,-2.4,0.5
Nn1cnnc1N/N=C/c1cc(Br)cc(Br)c1O,0.9,50.3*,0.8,31.6,0.5
CN(C)C(=O)CCSc1nnc(-c2ccco2)o1,1,2.4,1.2,7.9,1
O=C(Nc1ccccn1)N1CCOCC1,1.1,2.6,1.1,6.6,1
Cc1nnc(C)n1/N=C/c1cc(Br)cc(Br)c1O,1.2,14.9,1,7.8,0.9
O=C(COC(=O)CCSc1ccc(Cl)cc1)NCCc1ccccc1,0.9,55.0*,0.9,-5.5,0.4
C=C1c2ccccc2NC(=O)N1c1ccc(OC)cc1,2.5*,18.1,1.7,14.9,0.8
Cc1c(Br)c([N+](=O)[O-])nn1CC(=O)NCc1cccnc1,1,3.5,1,-0.3,1
CCN(c1ccc(NC(=O)COC(=O)c2ccc(S(=O)(=O)N3CCCC3)cc2)cc1)C(C)C,1.1,-7.9,1,3.0,1.1
COc1cc(CCC(=O)Nc2ccc(S(=O)(=O)NC3=NCCCCC3)cc2)cc(OC)c1OC,1,8.7,0.9,6.9,0.9
Cc1ccc(-c2ccc(=O)n(CC(=O)NCCN3CCCCC3C)n2)cc1 (stereo not given),0.4,52.6*,0.5,10.2,0.5
CC(C)CC(=O)NC(=S)Nc1cccc2nsnc12,0.7,18.9,1.1,0.2,0.8
Cc1ccc2nc3c(cc(S(=O)(=O)c4ccccc4)c(=N)n3Cc3ccco3)c(=O)n2c1,1,51.9*,1.3,-1.7,0.5
CCC1(c2ccccc2)NC(=S)N(c2ccc(C)cc2)N1 (stereo not given),1.3,13.0,1.3,3.4,0.9
Brc1c(OCCOCCn2cncn2)ccc2ccccc12,0.8,22.5,0.9,-9.0,0.8
COc1ccc2c(c1)-c1nc(/N=C/c3ccc(O)cc3)sc1CC2,0.2,56.1*,0.2,26.1,0.4
COc1cc(/C=C2/C(=O)c3cccc([N+](=O)[O-])c3C2=O)c(Br)cc1O,0.6,50.3*,0.9,-3.3,0.5
SMILES,PMI act satM6P,Diaphorase inh,PMI activator,G6PDH CS,Diaph act CS
CN(CCc1ccccn1)C(=O)CCC1CCCN(C(=O)c2ccsc2)C1 (stereo not given),1,15.1,0.9,3.4,0.8
CCc1ccc(NC(=O)C(CC)c2ccccc2)cc1 (stereo not given),1.2,5.9,1.1,5.1,0.9
CCOc1ccc(-c2nc(C)c(C(C)=O)n2O)cc1,0.9,4.6,0.8,4.6,1
COc1ccc(N/N=C(/N=Nc2nc(C)cc(=O)[nH]2)c2ccccc2)cc1,2.3*,-12.2,1.8,-3.5,1.1
COc1ccc(NC(=O)CC2Nc3cccc4cccc(c34)NC2=O)cc1 (stereo not given),0.7,75.2*,0.8,23.2,0.2
COc1cc(OC)c2c(=O)cc(-c3ccccc3)oc2c1,1,55.4*,1,8.3,0.4
Cc1cc(SCC(=O)c2ccc(O)c(O)c2)nc2ccccc12,1.1,50.3*,0.8,2.1,0.5
